Results published in ChEMBL document CHEMBL1165947, “Synthesis and antitumor activity of 2,5-bis(3'-indolyl)-furans and 3,5-bis(3'-indolyl)-isoxazoles, nortopsentin analogues” (Bioorg Med Chem, 2010).

How the values were obtained:
Type in all cases: functional
[1] = system: CCRF-CEM; experiment: Growth inhibition of human CCRF-CEM cells
[2] = system: HL-60(TB); experiment: Growth inhibition of human HL-60(TB) cells
How it was run: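 Values come from the NCI in vitro disease-oriented human tumour cell line screen, not from this lab's propidium iodide assay. GI50 is the concentration giving 50% inhibition of net cell growth, also reported as pGI50, the −log of that molar concentration.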

[3] = system: K562; experiment: Growth inhibition of human K562 cells
[4] = Growth inhibition of human […] cells
How it was run: (§1)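 Values come from the NCI in vitro disease-oriented human tumor cell screen. GI50 is the concentration giving 50% growth inhibition of tumor cells; pGI50 is its −log molar form.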

[5] = system: MOLT-4; experiment: Growth inhibition of human MOLT4 cells; how it was run: as §1
[6] = system: SR; experiment: Growth inhibition of human SR cells; how it was run: as §1
[7] = system: A549; experiment: Growth inhibition of human A549 cells
[8] = system: EKVX; experiment: Growth inhibition of human EKVX cells
[9] = system: HOP-62; experiment: Growth inhibition of human HOP62 cells
[10] = system: HOP-92; experiment: Growth inhibition of human HOP92 cells
[11] = system: NCI-H226; experiment: Growth inhibition of human NCI-H226 cells; how it was run: as §1
[12] = system: NCI-H23; experiment: Growth inhibition of human NCI-H23 cells; how it was run: as §1
[13] = system: NCI-H322M; experiment: Growth inhibition of human NCI-H322M cells; how it was run: as §1
[14] = system: NCI-H460; experiment: Growth inhibition of human NCI-H460 cells; how it was run: as §1
[15] = system: NCI-H522; experiment: Growth inhibition of human NCI-H522 cells; how it was run: as §1
[16] = system: COLO 205; experiment: Growth inhibition of human COLO205 cells
[17] = system: HCT-116; experiment: Growth inhibition of human HCT116 cells
[18] = system: HCT-15; experiment: Growth inhibition of human HCT15 cells
[19] = system: HT-29; experiment: Growth inhibition of human HT-29 cells
[20] = system: KM12; experiment: Growth inhibition of human KM12 cells
[21] = system: SW-620; experiment: Growth inhibition of human SW620 cells; how it was run: as §1
[22] = system: SF-268; experiment: Growth inhibition of human SF268 cells; how it was run: as §1
[23] = system: SF-295; experiment: Growth inhibition of human SF295 cells; how it was run: as §1
[24] = system: SF-539; experiment: Growth inhibition of human SF539 cells; how it was run: as §1
[25] = system: SNB-19; experiment: Growth inhibition of human SNB19 cells; how it was run: as §1
[26] = system: SNB-75; experiment: Growth inhibition of human SNB75 cells; how it was run: as §1
[27] = system: U-251; experiment: Growth inhibition of human U251 cells; how it was run: as §1
[28] = system: LOX IMVI; experiment: Growth inhibition of human LOXIMVI cells
[29] = system: Malme-3M; experiment: Growth inhibition of human MALME-3M cells; how it was run: as §1
[30] = system: M14; experiment: Growth inhibition of human M14 cells
[31] = system: SK-MEL-2; experiment: Growth inhibition of human SK-MEL-2 cells; how it was run: as §1
[32] = system: SK-MEL-28; experiment: Growth inhibition of human SK-MEL-28 cells; how it was run: as §1
[33] = system: SK-MEL-5; experiment: Growth inhibition of human SK-MEL-5 cells; how it was run: as §1
[34] = system: UACC-257; experiment: Growth inhibition of human UACC257 cells; how it was run: as §1
[35] = system: UACC-62; experiment: Growth inhibition of human UACC62 cells; how it was run: as §1
[36] = system: IGROV-1; experiment: Growth inhibition of human IGROV1 cells
[37] = system: OVCAR-3; experiment: Growth inhibition of human OVCAR-3 cells; how it was run: as §1
[38] = system: OVCAR-4; experiment: Growth inhibition of human OVCAR4 cells; how it was run: as §1
[39] = system: OVCAR-5; experiment: Growth inhibition of human OVCAR5 cells; how it was run: as §1
[40] = system: OVCAR-8; experiment: Growth inhibition of human OVCAR8 cells; how it was run: as §1
[41] = system: SK-OV-3; experiment: Growth inhibition of human SKOV3 cells; how it was run: as §1
[42] = system: NCI/ADR-RES; experiment: Growth inhibition of human NCI/ADR-RES cells; how it was run: as §1

**Q.** With `COc1ccc2c(c1)c(-c1ccc(-c3cn(C)c4ccc(OC)cc34)o1)cn2C` as the compound, how does the GI50 [1] read?
**A.** 6.46 µM

**Q.** What about the GI50 [2] of the same compound?
**A.** 1.98 µM

**Q.** What about the GI50 [3] of the same compound?
**A.** 2.86 µM

**Q.** What about the GI50 [4] of the same compound?
**A.** 2.25 µM

**Q.** And the GI50 [5]?
**A.** > 100 µM

**Q.** What about the GI50 [6] of the same compound?
**A.** 1.63 µM

**Q.** What about the GI50 [7] of the same compound?
**A.** 18.4 µM

**Q.** What about the GI50 [8] of the same compound?
**A.** 5.48 µM

**Q.** What about the GI50 [9] of the same compound?
**A.** > 100 µM

**Q.** What about the GI50 [10] of the same compound?
**A.** 1.03 µM

**Q.** And the GI50 [11]?
**A.** 23.6 µM

**Q.** And the GI50 [12]?
**A.** 17.3 µM

**Q.** And the GI50 [13]?
**A.** > 100 µM

**Q.** What about the GI50 [14] of the same compound?
**A.** 9.89 µM

**Q.** And the GI50 [15]?
**A.** 3.42 µM

**Q.** What about the GI50 [16] of the same compound?
**A.** 5.13 µM

**Q.** What about the GI50 [17] of the same compound?
**A.** 8.8 µM

**Q.** And the GI50 [18]?
**A.** 4.22 µM

**Q.** What about the GI50 [19] of the same compound?
**A.** 22 µM

**Q.** What about the GI50 [20] of the same compound?
**A.** 2.73 µM

**Q.** What about the GI50 [21] of the same compound?
**A.** 4.55 µM

**Q.** And the GI50 [22]?
**A.** 9.25 µM

**Q.** What about the GI50 [23] of the same compound?
**A.** 13.4 µM

**Q.** And the GI50 [24]?
**A.** 2.47 µM

**Q.** And the GI50 [25]?
**A.** 29.8 µM

**Q.** And the GI50 [26]?
**A.** 13.6 µM

**Q.** And the GI50 [27]?
**A.** 3.66 µM

**Q.** What about the GI50 [28] of the same compound?
**A.** 10.4 µM

**Q.** And the GI50 [29]?
**A.** 52.8 µM

**Q.** And the GI50 [30]?
**A.** 32.9 µM

**Q.** And the GI50 [31]?
**A.** 2.13 µM

**Q.** What about the GI50 [32] of the same compound?
**A.** 14 µM

**Q.** And the GI50 [33]?
**A.** 10.4 µM

**Q.** And the GI50 [34]?
**A.** 27 µM

**Q.** And the GI50 [35]?
**A.** 3.81 µM

**Q.** And the GI50 [36]?
**A.** 29.6 µM

**Q.** And the GI50 [37]?
**A.** 8.51 µM

**Q.** And the GI50 [38]?
**A.** 2.06 µM

**Q.** And the GI50 [39]?
**A.** 2.79 µM

**Q.** What about the GI50 [40] of the same compound?
**A.** 8.02 µM

**Q.** What about the GI50 [41] of the same compound?
**A.** > 100 µM

**Q.** What about the GI50 [42] of the same compound?
**A.** 2.37 µM
